Laboratory results reported in ChEMBL document CHEMBL2069243, “Synthesis and SAR of pyridothiazole substituted pyrimidine derived HCV replication inhibitors” (Bioorg Med Chem Lett, 2012).

Experiments:
[1] = test system: Hepatitis C virus; assay: Antiviral activity against Hepatitis C virus 1b con1 infected in human hepatoma cells assessed as decrease in replicon RNA level after 3 days by RT-PCR analysis; assay type: functional, organism-based, Hepacivirus hominis; details: genotype 1b Con1, 72 h
Outline: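 Con1 genotype 1b replicon cells were seeded at 5000 cells/well one day before treatment. Compound in DMSO was added (final 0.5% DMSO, 10% FBS) as 10 serial twofold dilutions in triplicate. Cells were harvested 3 days after dosing. Replicon RNA was quantified by real-time RT-PCR (Taqman), normalized to GAPDH RNA, and EC50 was calculated.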

[2] = AUC (0 to 6 hrs) in rat at 10 mg/kg, po; assay type: ADME, organism-based; parameters: time < 6 hr, dose 10 mg/kg, route oral; details: plasma
Outline: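 Rats were dosed orally at 10 mpk in 0.4% methylcellulose, n=2 per compound. Plasma was sampled at 8 time points up to 6 h, and exposure was reported as AUC0-6 h.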

[3] = Cytotoxicity against human hepatoma cells assessed as decrease in GADPH RNA level after 3 days by Rt-PCR analysis; assay type: cell-based
[4] = Cytotoxicity against human hepatoma cells after 3 days by MTS assay; assay type: cell-based
Outline: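 MTS cell proliferation assay on replicon cells handled as in the replicon activity assay (seeded one day before, 0.5% DMSO, 10% FBS, serial dilutions), read 3 days after dosing. CC50 is the concentration giving 50% inhibition relative to vehicle-treated cells.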

[5] = Drug uptake in rat liver at 10 mg/kg, po at 6 hrs; assay type: ADME, organism-based; parameters: dose 10 mg/kg, route oral; details: read-out: Drug uptake
Outline: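 Rats were dosed orally at 10 mpk in 0.4% methylcellulose, n=2. Animals were sacrificed at 6 h, and liver was harvested and processed to measure compound concentration (liver C6 h).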

[6] = Cytotoxicity against human hepatoma cells assessed as inhibition of [14C]thymidine incorporation after 3 days by TopCount analysis; assay type: cell-based
Outline: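 Replicon cells were seeded in scintillating microplates one day before treatment. Compound dilutions in triplicate were added with [methyl-14C]-thymidine (final 0.5 uCi/mL) and incubated 3 days. Incorporated label was counted by scintillation proximity. DNA CC50 is the concentration giving 50% inhibition of thymidine incorporation versus vehicle-treated cells.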

| Structure (SMILES) | EC50 [1] | AUC(0-t) at 6 h [2] | CC50 at 72 h [3] | CC50 at 72 h [4] | concentration at 6 h [5] | CC50 at 72 h [6] |
| --- | --- | --- | --- | --- | --- | --- |
| CNc1nc(C)c(-c2nc3cnccc3s2)c(N[C@@H]2C[C@H](CO)[C@@H](O)[C@H]2O)n1 | 0.052 µM | 0.3 µM·h | 14 µM | 20 µM |  |  |
| Cc1ccc([C@@H](C)Nc2nc(C)c(-c3nc4cnccc4s3)c(N[C@@H]3C[C@H](CO)[C@@H](O)[C@H]3O)n2)cc1 | 0.114 µM | 0.1 µM·h | 25 µM | > 25 µM | 116 ng/g |  |
| Cc1nc(N[C@H](C)c2ccc(OC(F)(F)F)cc2)nc(N[C@@H]2C[C@H](CO)[C@@H](O)[C@H]2O)c1-c1nc2c(C(C)C)nccc2s1 | 0.026 µM | 3.2 µM·h | 11 µM | 10 µM | 8500 ng/g |  |
| Cc1nc(N[C@H](C)c2ccccc2OC(F)(F)F)nc(N[C@@H]2C[C@H](CO)[C@@H](O)[C@H]2O)c1-c1nc2cnccc2s1 | 0.017 µM | 0.5 µM·h | 24 µM | 23 µM | 506 ng/g |  |
| Cc1nc(Nc2ccccc2)nc(N[C@@H]2C[C@H](CO)[C@@H](O)[C@H]2O)c1-c1nc2cnccc2s1 | 0.168 µM | 0.2 µM·h | 25 µM | > 25 µM | 29 ng/g |  |
| Cc1nc(N[C@H](C)c2ccc(OC(F)(F)F)cc2)nc(N[C@@H]2C[C@H](CO)[C@@H](O)[C@H]2O)c1-c1nc2c(C3CCC3)nccc2s1 | 0.016 µM | 3.3 µM·h | 5 µM | 5 µM | 4900 ng/g |  |
| Cc1nc(N[C@H](C)c2ccc(OC(F)(F)F)cc2)nc(N[C@@H]2C[C@H](CO)[C@@H](O)[C@H]2O)c1-c1nc2c(CCC#N)nccc2s1 | 0.034 µM | 0.4 µM·h | 12 µM | 12 µM | 16 ng/g |  |
| Cc1nc(NCC2CCN(C)CC2)nc(N[C@@H]2C[C@H](CO)[C@@H](O)[C@H]2O)c1-c1nc2cnccc2s1 | 1.68 µM |  | 25 µM | > 25 µM |  |  |
| Cc1cc2sc(-c3c(C)nc(N[C@H](C)c4ccc(OC(F)(F)F)cc4)nc3N[C@@H]3C[C@H](CO)[C@@H](O)[C@H]3O)nc2c(C2CC2)n1 | 0.703 µM |  | 21 µM | 24 µM |  |  |
| Cc1nc(N[C@H](C)c2ccc(OC(F)(F)F)cc2)nc(N[C@@H]2C[C@H](CO)[C@@H](O)[C@H]2O)c1-c1nc2c(CC(C)(C)C)nccc2s1 | 0.026 µM | 3.2 µM·h | 10 µM | 13 µM | 4400 ng/g |  |
| COC(=O)CCc1nccc2sc(-c3c(C)nc(N[C@H](C)c4ccc(OC(F)(F)F)cc4)nc3N[C@@H]3C[C@H](CO)[C@@H](O)[C@H]3O)nc12 | 0.059 µM |  | 23 µM | 14 µM |  |  |
| CCc1nc(C)cc2sc(-c3c(C)nc(N[C@H](C)c4ccc(OC(F)(F)F)cc4)nc3N[C@@H]3C[C@H](CO)[C@@H](O)[C@H]3O)nc12 | 0.264 µM | 25 µM·h | 23 µM | 24 µM | 257 ng/g |  |
| Cc1nc(N(C)Cc2ccccc2)nc(N[C@@H]2C[C@H](CO)[C@@H](O)[C@H]2O)c1-c1nc2cnccc2s1 | 0.301 µM | 0.2 µM·h | 25 µM | > 25 µM | 100 ng/g |  |
| Cc1nc(NCc2ccccc2)nc(N[C@@H]2C[C@H](CO)[C@@H](O)[C@H]2O)c1-c1nc2cnccc2s1 | 0.003 µM |  | 25 µM | 14 µM |  |  |
| Cc1nc(N[C@H](C)c2ccc(OC(F)(F)F)cc2)nc(N[C@@H]2C[C@H](CO)[C@@H](O)[C@H]2O)c1-c1nc2c(N)nccc2s1 | 0.037 µM |  | 25 µM | > 25 µM |  |  |
| Cc1nc(N[C@@H](C)c2ccccc2)nc(N[C@@H]2C[C@H](CO)[C@@H](O)[C@H]2O)c1-c1nc2cnccc2s1 | 0.222 µM | 0.1 µM·h | 25 µM | > 25 µM | 77 ng/g |  |
| Cc1ccc(C2(Nc3nc(C)c(-c4nc5cnccc5s4)c(N[C@@H]4C[C@H](CO)[C@@H](O)[C@H]4O)n3)CC2)cc1 | 3.17 µM |  | 25 µM | > 25 µM |  |  |
| Cc1nc(NCc2c(F)cccc2F)nc(N[C@@H]2C[C@H](CO)[C@@H](O)[C@H]2O)c1-c1nc2cnccc2s1 | 0.001 µM |  | 4 µM | 10 µM |  |  |
| Cc1nc(N[C@H](C)c2ccc(-c3cnn(C)c3)cc2)nc(N[C@@H]2C[C@H](CO)[C@@H](O)[C@H]2O)c1-c1nc2cnccc2s1 | 0.017 µM |  | 25 µM | 25 µM |  |  |

| Structure (SMILES) | EC50 [1] | AUC(0-t) at 6 h [2] | CC50 at 72 h [3] | CC50 at 72 h [4] | concentration at 6 h [5] | CC50 at 72 h [6] |
| --- | --- | --- | --- | --- | --- | --- |
| Cc1nc(N[C@H](C)c2ccccc2)nc(N[C@@H]2C[C@H](CO)[C@@H](O)[C@H]2O)c1-c1nc2cnccc2s1 | 0.007 µM | 0.2 µM·h | 25 µM | > 25 µM | 104 ng/g |  |
| Cc1nc(N[C@H](C)c2ccc(F)cc2)nc(N[C@@H]2C[C@H](CO)[C@@H](O)[C@H]2O)c1-c1nc2cnccc2s1 | 0.222 µM |  | 25 µM | 25 µM |  |  |
| Cc1nc(NCC(F)(F)F)nc(N[C@@H]2C[C@H](CO)[C@@H](O)[C@H]2O)c1-c1nc2cnccc2s1 | 0.016 µM |  | 25 µM | > 25 µM |  |  |
| Cc1nc(N[C@H](C)c2ccc(OC(F)(F)F)cc2)nc(N[C@@H]2C[C@H](CO)[C@@H](O)[C@H]2O)c1-c1nc2cnccc2s1 | 0.016 µM | 1.6 µM·h | 25 µM | > 25 µM | 1800 ng/g | 6 µM |
| Cc1nc(NC2CC2)nc(N[C@@H]2C[C@H](CO)[C@@H](O)[C@H]2O)c1-c1nc2cnccc2s1 | 0.125 µM | 1.4 µM·h | 25 µM | 19 µM | 276 ng/g |  |
| COc1cc(CCNc2nc(C)c(-c3nc4cnccc4s3)c(N[C@@H]3C[C@H](CO)[C@@H](O)[C@H]3O)n2)cc(OC)c1 | 0.012 µM | 0.1 µM·h | 25 µM | 19 µM | 100 ng/g |  |
| CCCc1nccc2sc(-c3c(C)nc(N[C@H](C)c4ccc(OC(F)(F)F)cc4)nc3N[C@@H]3C[C@H](CO)[C@@H](O)[C@H]3O)nc12 | 0.02 µM | 0.8 µM·h | 13 µM | 13 µM | 1260 ng/g |  |
| CCc1nccc2sc(-c3c(C)nc(N[C@H](C)c4ccc(OC(F)(F)F)cc4)nc3N[C@@H]3C[C@H](CO)[C@@H](O)[C@H]3O)nc12 | 0.02 µM | 5.8 µM·h | 7 µM | 7 µM | 6000 ng/g |  |
| Cc1nc(N(C)C)nc(N[C@@H]2C[C@H](CO)[C@@H](O)[C@H]2O)c1-c1nc2cnccc2s1 | 0.557 µM | 7.5 µM·h | 25 µM | > 25 µM | 1400 ng/g |  |
| CCOCCNc1nc(C)c(-c2nc3cnccc3s2)c(N[C@@H]2C[C@H](CO)[C@@H](O)[C@H]2O)n1 | 0.009 µM | 0.2 µM·h | 25 µM | 16 µM | 368 ng/g |  |
| Cc1nc(NC(C)(C)c2ccccc2)nc(N[C@@H]2C[C@H](CO)[C@@H](O)[C@H]2O)c1-c1nc2cnccc2s1 | 6.2 µM |  | 25 µM | > 25 µM |  |  |
| COc1cc(OC)cc([C@@H](C)Nc2nc(C)c(-c3nc4cnccc4s3)c(N[C@@H]3C[C@H](CO)[C@@H](O)[C@H]3O)n2)c1 | 0.037 µM | 0.1 µM·h | 25 µM | 25 µM | 17 ng/g |  |
| Cc1nc(NCc2ccc(OC(F)(F)F)cc2)nc(N[C@@H]2C[C@H](CO)[C@@H](O)[C@H]2O)c1-c1nc2cnccc2s1 | 0.003 µM |  | 25 µM | 25 µM |  |  |
| Cc1cc2sc(-c3c(C)nc(N[C@H](C)c4ccc(OC(F)(F)F)cc4)nc3N[C@@H]3C[C@H](CO)[C@@H](O)[C@H]3O)nc2c(C)n1 | 0.043 µM | 5.6 µM·h | 20 µM | 12 µM | 9800 ng/g |  |
| CCc1cc2sc(-c3c(C)nc(N[C@H](C)c4ccc(OC(F)(F)F)cc4)nc3N[C@@H]3C[C@H](CO)[C@@H](O)[C@H]3O)nc2c(CC)n1 | 0.069 µM |  | 12 µM | 13 µM |  |  |
| Cc1cc2sc(-c3c(C)nc(N[C@H](C)c4ccc(OC(F)(F)F)cc4)nc3N[C@@H]3C[C@H](CO)[C@@H](O)[C@H]3O)nc2cn1 | 0.038 µM |  | 25 µM | > 25 µM |  |  |
| Cc1nc(NCC2CC2)nc(N[C@@H]2C[C@H](CO)[C@@H](O)[C@H]2O)c1-c1nc2cnccc2s1 | 0.008 µM | 0.4 µM·h | 3 µM | 5 µM | 192 ng/g |  |
| Cc1nc(N)nc(N[C@@H]2C[C@H](CO)[C@@H](O)[C@H]2O)c1-c1nc2cnccc2s1 | 0.124 µM |  | 25 µM | 18 µM |  |  |
